Active and inactive are the calls of the source. No cut-off for these calls is given here.

The test system of assay [1] is Influenza A virus. The assay can be described thus: Antiviral activity against Unidentified Influenza A virus (H1N2) infected MDCK cells assessed as inhibition of virus-induced cytopathicity. In kind it is functional, organism-based. For orientation: Damage to the host cells serves as the signal in cytopathic effect assays.
In assay [2] the test system is Feline coronavirus. The assay can be described thus: Antiviral activity against Feline coronavirus infected feline kidney crandell cells assessed as inhibition of virus-induced cytopathicity. In kind it is functional, organism-based. In outline:
(§1)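 Confluent monolayers (feline kidney Crandell, Vero, HEL or HeLa, as named for each virus) were infected with 100 CCID50 of virus and allowed to adsorb for 1 h. Unbound virus was then removed, and cultures were incubated with test compound in serial dilutions (200, 40, 8 … µM). Cytopathicity was scored once untreated infected controls reached complete cytopathic effect.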

Assay [3] relates to Respiratory syncytial virus. The experiment in a line: Antiviral activity against Respiratory syncytial virus infected human HeLa cells assessed as inhibition of virus-induced cytopathicity. In kind it is functional, organism-based. A digest of the protocol: as §1
The test system of assay [4] is Coxsackievirus B4. The assay can be described thus: Antiviral activity against Human coxsackievirus B4 infected human HeLa cells assessed as inhibition of virus-induced cytopathicity. In kind it is functional, organism-based. A digest of the protocol: as §1
Assay [5] relates to Coxsackievirus B4. The assay can be described thus: Antiviral activity against Human coxsackievirus B4 infected VERO cells assessed as inhibition of virus-induced cytopathicity. In kind it is functional, organism-based. A digest of the protocol:
as §1

The test system of assay [6] is Mammalian orthoreovirus 1. The experiment in a line: Antiviral activity against Mammalian orthoreovirus 1 infected VERO cells assessed as inhibition of virus-induced cytopathicity. In kind it is functional, organism-based. A digest of the protocol: as §1
For assay [7], the system named is Human respirovirus 3. The experiment in a line: Antiviral activity against Human parainfluenza virus 3 infected Vero cells assessed as inhibition of virus-induced cytopathicity. It is filed as functional, organism-based. In outline:
as §1

In assay [8] the test system is Vesicular stomatitis virus. The assay can be described thus: Antiviral activity against Vesicular stomatitis virus infected HEL cells assessed as inhibition of virus-induced cytopathicity. In kind it is functional, organism-based.
The subject of assay [9] is Vaccinia virus. The assay can be described thus: Antiviral activity against Vaccinia virus infected human HEL cells assessed as inhibition of virus-induced cytopathicity. It is filed as functional, organism-based. The note with it: Orthopoxvirus vaccinia.
The subject of assay [10] is Human alphaherpesvirus 2. The assay can be described thus: Antiviral activity against Human herpesvirus 2 strain G infected human HEL cells assessed as inhibition of virus-induced cytopathicity. It is filed as functional, organism-based. In outline:
as §1

The test system of assay [11] is Human alphaherpesvirus 1. The experiment in a line: Antiviral activity against […] 1 KOS infected in human HEL cells assessed as inhibition of virus-induced cytopathicity. In kind it is functional, organism-based. In outline:
as §1

Assay [12] has as its system Sindbis virus. The experiment in a line: Antiviral activity against Sindbis virus infected Hela cells assessed as inhibition of virus-induced cytopathicity. In kind it is functional, organism-based.
Assay [13] relates to Punta Toro virus. The assay can be described thus: Antiviral activity against Punta Toro virus infected Hela cells assessed as inhibition of virus-induced cytopathicity. In kind it is functional, organism-based.
Assay [14] relates to Vesicular stomatitis virus. The experiment in a line: Antiviral activity against Vesicular stomatitis virus infected Hela cells assessed as inhibition of virus-induced cytopathicity. It is filed as functional, organism-based.
Assay [15] can be described thus: Antioxidant activity assessed as inhibition of AAPH-induced lipid peroxidation at 1 X 10^-4 M. In kind it is functional.
Assay [16] can be described thus: Antioxidant activity assessed as inhibition of AAPH-induced lipid peroxidation at 1 X 10^-5 M. In kind it is functional.
Assay [17] has as its target T1, Seed linoleate 13S-lipoxygenase-1 (Glycine max) (UniProt P08170).
T1 sequence (whole entry): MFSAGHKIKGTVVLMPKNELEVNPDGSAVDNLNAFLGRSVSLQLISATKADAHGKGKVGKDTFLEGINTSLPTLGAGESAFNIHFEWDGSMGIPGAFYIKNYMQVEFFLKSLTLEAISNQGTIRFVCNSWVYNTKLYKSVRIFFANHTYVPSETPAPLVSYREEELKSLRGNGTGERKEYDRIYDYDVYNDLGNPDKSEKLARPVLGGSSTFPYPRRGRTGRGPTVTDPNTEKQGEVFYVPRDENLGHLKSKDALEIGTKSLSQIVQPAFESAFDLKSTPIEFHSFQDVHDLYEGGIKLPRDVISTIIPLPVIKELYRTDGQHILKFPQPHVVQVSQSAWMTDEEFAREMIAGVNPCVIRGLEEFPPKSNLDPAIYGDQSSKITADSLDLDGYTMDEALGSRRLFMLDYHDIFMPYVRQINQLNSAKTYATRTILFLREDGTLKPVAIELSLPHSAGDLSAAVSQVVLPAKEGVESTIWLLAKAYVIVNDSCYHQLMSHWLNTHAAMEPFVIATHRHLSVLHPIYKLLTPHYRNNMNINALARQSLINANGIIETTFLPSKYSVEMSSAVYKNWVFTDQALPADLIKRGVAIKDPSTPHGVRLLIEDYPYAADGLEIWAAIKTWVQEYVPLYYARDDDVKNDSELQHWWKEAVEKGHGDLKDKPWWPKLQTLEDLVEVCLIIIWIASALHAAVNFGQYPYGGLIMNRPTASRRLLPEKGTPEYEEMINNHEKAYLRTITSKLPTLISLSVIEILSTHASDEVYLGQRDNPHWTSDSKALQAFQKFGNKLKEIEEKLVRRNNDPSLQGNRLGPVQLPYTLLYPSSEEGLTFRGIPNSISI
The experiment in a line: Inhibition of Glycine max (soybean) lipoxygenase using sodium linoleate as substrate at 1 X 10^-4.

Assay [18] has as its system Radical scavenging activity. The assay can be described thus: Antioxidant activity assessed as DPPH radical scavenging activity at 1 X 10^-4 M after 60 min. It is filed as functional. In outline:
(§2)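 Test compound was mixed with DPPH (0.05 and 0.1 mM) in ethanol. Absorbance at 517 nm was read after 20 and 60 min and compared with the NDGA standard, with ethanol as control. Each experiment was run at least in triplicate, and the SD of absorbance was <10% of the mean.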

The test system of assay [19] is Radical scavenging activity. The experiment in a line: Antioxidant activity assessed as DPPH radical scavenging activity at 1 X 10^-4 M after 20 min. In kind it is functional. In outline: as §2
For orientation: The DPPH test is a chemical assay of radical scavenging.

Assay [20] has as its system Radical scavenging activity. The assay can be described thus: Antioxidant activity assessed as DPPH radical scavenging activity at 5 X 10^-5 M after 60 min. It is filed as functional. In outline: as §2
The subject of assay [21] is Radical scavenging activity. The assay can be described thus: Antioxidant activity assessed as DPPH radical scavenging activity at 5 X 10^-5 M after 20 min. It is filed as functional. In outline:
as §2

The inhibition is the change of the read-out against control, counted positive when it falls. With `CC(C(=O)N1CCCCC1)c1cccc(C(OC(=O)N2CCCCC2)c2ccccc2)c1` (configuration not stated), the outcome in assay [1], in assay [1] (H1N1), in assay [2], in assay [3], in assay [4] and in [5] was inactive. Further, the outcome in [6], in [7], in [8], in assay [9], in assay [10] and in [11] was inactive. Further, the result in [12], in [13] and in assay [14] was inactive. The inhibition worked out at 97.4% in assay [15]; 25.5% in [16]; 4.3% in assay [18]; 1.7% in assay [19]; 10% in assay [20]; 8.6% in assay [21]. For the same compound, the inhibition entry in assay [17] was “inactive”.
As for `CC(C(=O)NC1CCCCC1)c1cccc(C(OC(=O)NC2CCCCC2)c2ccccc2)c1` (configuration not stated), the result in [1], in [1] (H1N1), in [2], in assay [3], in assay [4] and in [5] was inactive. For the same compound, the result in assay [6], in [7], in assay [8], in [9], in assay [10] and in [11] was inactive. Further, the result in assay [12], in [13] and in assay [14] was inactive. For the same compound, the inhibition came out at 96.1% in [15]; 5.4% in assay [16]; 22.7% in [17]; 3.1% in assay [20]; 2% in assay [21]. For the same compound, the inhibition entry in [18] and in assay [19] was “inactive” throughout.
For `CCONC(=O)OC(c1ccccc1)c1cccc(C(C)C(=O)NOCC)c1` (configuration not stated), the outcome in [1], in assay [1] (H1N1), in assay [2], in [3], in assay [4] and in assay [5] was inactive. The result in [6], in [7], in [8], in assay [9], in assay [10] and in [11] was inactive. Further, the result in assay [12], in [13] and in assay [14] was inactive. Further, the inhibition worked out at 54.5% in [15]; 22.3% in assay [17]; 1.1% in assay [18]; 2.3% in assay [19]; 3.7% in assay [20]; 2.5% in assay [21]. In assay [16], the inhibition entry is “inactive”.
Regarding `CC(C(=O)N1CCCC1)c1cccc(C(OC(=O)N2CCCC2)c2ccccc2)c1` (configuration not stated), the outcome in [1], in [1] (H1N1), in assay [2], in assay [3], in [4] and in assay [5] was inactive. The outcome in assay [6], in assay [7], in [8], in [9], in assay [10] and in assay [11] was inactive. In addition, the outcome in [12], in assay [13] and in assay [14] was inactive. Moreover, the inhibition is 77.2% in [15]; 16.4% in [16]; 12.7% in assay [17]; 2.7% in [18]; 2.6% in assay [19]; 6.5% in assay [20]. In addition, the inhibition in assay [21] worked out at 5.7%.
Turning to `CC(C(=O)NCCc1ccccc1)c1cccc(C(OC(=O)NCCc2ccccc2)c2ccccc2)c1` (configuration not stated), the outcome in assay [1], in assay [1] (H1N1), in assay [2], in assay [3], in assay [4] and in assay [5] was inactive. Besides, the outcome in assay [6], in assay [7], in assay [8], in assay [9], in assay [10] and in [11] was inactive. Further, the outcome in assay [12], in assay [13] and in assay [14] was inactive. Further, the inhibition in assay [15] was 99%; in assay [16], 22.5%; in assay [17], 18.9%; in [18] it was 2.2%; in [20], 8.5%; in assay [21] it was 3.6%. The inhibition entry in [19] was “inactive”.
`CONC(=O)OC(c1ccccc1)c1cccc(C(C)C(=O)NOC)c1` (configuration not stated): the result in assay [1], in assay [1] (H1N1), in assay [2], in assay [3], in assay [4] and in assay [5] was inactive. Also, the outcome in assay [6], in assay [7], in [8], in assay [9], in [10] and in assay [11] was inactive. The result in assay [12], in [13] and in [14] was inactive. Besides, the inhibition in assay [15] was determined as 61%; in assay [16], 2.5%; in assay [17] it was 26.9%; in assay [18], 3.2%; in assay [19], 1.8%; in assay [20] it was 4.1%. In addition, the inhibition result in assay [21] was “inactive”.

Source of the values: ChEMBL document CHEMBL3045051 (Med Chem Res, 2011).
